Values after ≈ are worked out from the molar mass of the structure shown.
Tests used:
[1] = Inhibition of Escherichia coli DH5-alpha His tagged Fab1; design: species or system DH5alpha
Summary of the method: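 His-tagged E. coli FabI was expressed in E. coli TOP10 (0.2% arabinose induction), purified on Ni–NTA and eluted with 250 mM imidazole. NADH consumption was read at 340 nm for 10 min at room temperature. IC50 is the concentration giving 50% reduction of absorption.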

[2] = tested on: Staphylococcus aureus; test: Antimicrobial activity against Staphylococcus aureus ATCC 29213; assay type: functional
Summary of the method: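 Agar dilution on Mueller–Hinton agar with 5% horse blood, twofold serial compound dilutions. About 10^4 CFU per spot inoculated. Plates incubated at 35 °C for 20 h. MIC taken as the lowest concentration preventing visible growth.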

Question: With `Cc1c(Cc2c(Cl)cccc2Cl)c(=O)ccn1Cc1ccccc1` as the compound, how does the IC50 [1] read?
Answer: 0.3 µM

Question: What about the MIC [2] of the same compound?
Answer: 0.5 µg/mL (≈ 1.4 µM)

Question: Which IC50 [1] does the source give for `CCCCc1c(Cc2c(Cl)cccc2Cl)c(=O)ccn1Cc1ccccc1` here?
Answer: 4.5 µM

Question: And the MIC [2]?
Answer: 32 µg/mL (≈ 79.9 µM)

Question: Which IC50 [1] does the source give for `COC(=O)c1ccc(Cn2ccc(=O)c(Cc3c(Cl)cccc3Cl)c2C)cc1` here?
Answer: 0.3 µM

Question: What about the MIC [2] of the same compound?
Answer: > 128 µg/mL

Question: For `Cc1c(Cc2c(Cl)cccc2Cl)c(=O)ccn1Cc1ccc(C(=O)O)cc1`, which IC50 [1] is on record?
Answer: 22 µM

Question: And the MIC [2]?
Answer: > 128 µg/mL

Question: Which results are given for `Cc1c(Cc2ccccc2)c(=O)ccn1Cc1ccccc1`?
Answer: IC50 [1]: 20 µM; MIC [2]: 64 µg/mL (≈ 221 µM)

Question: What does the source list for `Cc1c(Cc2ccccc2Cl)c(=O)ccn1Cc1ccccc1`?
Answer: IC50 [1]: 4.2 µM; MIC [2]: 64 µg/mL (≈ 198 µM)

Question: Which results are given for `Cc1c(Cc2ccc(Cl)cc2Cl)c(=O)ccn1Cc1ccccc1`?
Answer: IC50 [1]: 2 µM; MIC [2]: 32 µg/mL (≈ 89.3 µM)

Question: What does the source list for `Cc1c(Cc2c(F)cccc2F)c(=O)ccn1Cc1ccccc1`?
Answer: IC50 [1]: 2.7 µM; MIC [2]: 4 µg/mL (≈ 12.3 µM)

Question: With `C=Cc1c(C)n(Cc2ccccc2)ccc1=O` as the compound, how does the IC50 [1] read?
Answer: > 100 µM

Question: Which IC50 [1] does the source give for `Cc1c(CCc2ccccn2)c(=O)ccn1Cc1ccccc1` here?
Answer: > 100 µM

Question: For `Cc1c(CC2CCCCC2)c(=O)ccn1Cc1ccccc1`, which IC50 [1] is on record?
Answer: 0.4 µM

Question: What about the MIC [2] of the same compound?
Answer: 32 µg/mL (≈ 108 µM)

Question: For `Cc1c(Cc2c(Cl)cccc2Cl)c(=O)ccn1CCCCCO`, which IC50 [1] is on record?
Answer: 1.8 µM

Question: What about the MIC [2] of the same compound?
Answer: 8 µg/mL (≈ 22.6 µM)

Question: For `Cc1c(Cc2c(Cl)cccc2Cl)c(=O)ccn1CCCCC(=O)O`, which IC50 [1] is on record?
Answer: 110 µM

Question: For `Cc1c(Cc2c(Cl)cccc2Cl)c(=O)ccn1Cc1c(Cl)cccc1Cl`, which IC50 [1] is on record?
Answer: 8.4 µM

Question: And the MIC [2]?
Answer: 32 µg/mL (≈ 74.9 µM)

Question: With `Cc1c(Cc2c(Cl)cccc2Cl)c(=O)ccn1Cc1ccc(N)cc1` as the compound, how does the IC50 [1] read?
Answer: 0.29 µM

Question: What about the MIC [2] of the same compound?
Answer: 1 µg/mL (≈ 2.68 µM)

Question: Which results are given for `Cc1c(Cc2c(Cl)cccc2Cl)c(=O)ccn1Cc1ccco1`?
Answer: IC50 [1]: 0.47 µM; MIC [2]: 2 µg/mL (≈ 5.74 µM)

Question: What does the source list for `Cc1cccc(C)c1Cc1c(C)n(Cc2ccccc2)ccc1=O`?
Answer: IC50 [1]: 4.3 µM; MIC [2]: 16 µg/mL (≈ 50.4 µM)

Question: Which IC50 [1] does the source give for `CCCCc1cc(=O)c(Cc2c(Cl)cccc2Cl)c(C)[nH]1` here?
Answer: 0.38 µM

Question: And the MIC [2]?
Answer: 8 µg/mL (≈ 24.7 µM)

Question: With `CCCCn1ccc(=O)c(Cc2c(Cl)cccc2Cl)c1C` as the compound, how does the IC50 [1] read?
Answer: 0.31 µM

Question: What about the MIC [2] of the same compound?
Answer: 2 µg/mL (≈ 6.17 µM)

Question: Which IC50 [1] does the source give for `CCCCCCCCCCn1ccc(=O)c(Cc2c(Cl)cccc2Cl)c1C` here?
Answer: 0.22 µM

Question: What about the MIC [2] of the same compound?
Answer: 32 µg/mL (≈ 78.4 µM)

Question: Which IC50 [1] does the source give for `Cc1[nH]c(CC2CCCCC2)cc(=O)c1Cc1c(Cl)cccc1Cl` here?
Answer: 0.29 µM

Question: And the MIC [2]?
Answer: 2 µg/mL (≈ 5.49 µM)

Question: With `Cc1c(/C=C/c2ccccn2)c(=O)ccn1Cc1ccccc1` as the compound, how does the IC50 [1] read?
Answer: > 100 µM

Question: With `Cc1c(Cc2c(F)cccc2Cl)c(=O)ccn1Cc1ccccc1` as the compound, how does the IC50 [1] read?
Answer: 0.39 µM

Question: And the MIC [2]?
Answer: 2 µg/mL (≈ 5.85 µM)

Question: For `Cc1[nH]ccc(=O)c1Cc1c(Cl)cccc1Cl`, which IC50 [1] is on record?
Answer: 120 µM

Question: What about the MIC [2] of the same compound?
Answer: > 64 µg/mL

Question: For `Cc1c(Cc2c(Cl)cc(Cl)cc2Cl)c(=O)ccn1Cc1ccccc1`, which IC50 [1] is on record?
Answer: 1.5 µM

Question: What about the MIC [2] of the same compound?
Answer: 8 µg/mL (≈ 20.4 µM)

Question: For `Cc1c(Cc2c(Cl)cccc2Cl)c(=O)ccn1C`, which IC50 [1] is on record?
Answer: 11 µM

Question: And the MIC [2]?
Answer: > 128 µg/mL

Question: For `Cc1c(Cc2c(Cl)cccc2Cl)c(=O)ccn1Cc1ccc(C(N)=O)cc1`, which IC50 [1] is on record?
Answer: 2.5 µM

Question: What about the MIC [2] of the same compound?
Answer: 32 µg/mL (≈ 79.7 µM)

Question: What does the source list for `CCc1c(Cc2c(Cl)cccc2Cl)c(=O)ccn1Cc1ccccc1`?
Answer: IC50 [1]: 0.78 µM; MIC [2]: 8 µg/mL (≈ 21.5 µM)

Question: With `Cc1c(Cc2c(Cl)cccc2Cl)c(=O)ccn1CC(C)(C)SCc1cccc(C(F)(F)F)c1` as the compound, how does the IC50 [1] read?
Answer: 1.9 µM

Question: And the MIC [2]?
Answer: 64 µg/mL (≈ 124 µM)

Question: Which results are given for `CCCCc1c(C)n(Cc2ccccc2)ccc1=O`?
Answer: IC50 [1]: 61 µM; MIC [2]: > 128 µg/mL

Question: What does the source list for `Cc1c(Cc2c(Cl)cccc2Cl)c(=O)ccn1CC1CCCCC1`?
Answer: IC50 [1]: 0.22 µM; MIC [2]: 0.25 µg/mL (≈ 0.686 µM)

Question: With `Cc1c(-c2ccccc2)c(=O)ccn1Cc1ccccc1` as the compound, how does the IC50 [1] read?
Answer: 2.9 µM

Question: Which results are given for `Cc1c(Cc2c(Cl)cccc2Cl)c(=O)ccn1Cc1ccc([N+](=O)[O-])cc1`?
Answer: IC50 [1]: 1.8 µM; MIC [2]: 16 µg/mL (≈ 39.7 µM)

Question: Which IC50 [1] does the source give for `Oc1cc(Cl)ccc1Oc1ccc(Cl)cc1Cl` [TRICLOSAN] here?
Answer: 0.51 µM

Question: And the MIC [2]?
Answer: 0.125 µg/mL (≈ 0.432 µM)
